Key:
Homo sapiens [1] = species: Homo sapiens; assay: Inhibition of mRNA splicing of human SMN2 exon 7 transfected in HEK293H cells assessed as compound concentration required to increase full-length SMN2 mRNA level by 1.5 times after 24 hrs by RT-qPCR analysis relative to GAPDH; assay type: cell-based
Summary of the method: (§1)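 HEK293H cells stably carrying the SMN2 minigene (exon 6 to 5' exon 8 fused to firefly luciferase) were plated and held for 6 h, then treated 24 h in duplicate at varying concentrations (0.5% DMSO). Full-length minigene mRNA and GAPDH were quantified by TaqMan RT-qPCR using actual PCR efficiencies. Results were normalized to GAPDH and DMSO and expressed as fold change versus DMSO.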

Homo sapiens [2] = species: Homo sapiens; assay: Inhibition of mRNA splicing of SMN2 exon 7 in GM03813 fibroblasts derived from SMA patient assessed as compound concentration required to increase SMN protein level by 1.5 times after 24 hrs by HTRF assay
Homo sapiens [3] = species: Homo sapiens; assay: Inhibition of mRNA splicing of SMN2 exon 7 in GM03813 fibroblasts derived from SMA patient assessed as maximum fold increase of SMN protein level by 1.5 times after 24 hrs by HTRF assay relative to control
[4] = Apparent permeability in human Caco2 cells; assay type: ADME, cell-based; details: Caco-2
Summary of the method: (§2)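 Bidirectional permeability was measured across a Caco-2 cell monolayer. Papp was reported, and efflux was expressed as the B-A/A-B ratio.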

[5] = Efflux ratio of apparent permeability from basolateral to apical over apical to basolateral side in human Caco2 cells; assay type: ADME, cell-based; details: Caco-2; summary of the method: as §2
[6] = Protein binding in human plasma; assay type: ADME, cell-free; details: read-out: PPB (converted)
[7] = AUC (0 to 6 hrs) in Sprague-Dawley rat at 10 mg/kg, po; assay type: ADME, organism-based; parameters: dose 10 mg/kg, time < 6 hr, route oral; details: in vivo
Summary of the method: (§3)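 Male Sprague-Dawley rats got a single oral 10 mg/kg dose as a suspension in 0.5% hydroxypropyl methylcellulose with 0.1% Tween-80. Plasma was sampled at several time points up to 6 h post dose to give AUC0-6h. Total brain concentration was taken at 6 h to give the brain/plasma ratio.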

[8] = Ratio of drug level in brain to plasma of Sprague-Dawley rat at 10 mg/kg, po measured at 6 hrs; assay type: ADME, organism-based; details: brain and plasma, read-out: BPR; summary of the method: as §3
Homo sapiens [9] = species: Homo sapiens; assay: Inhibition of mRNA splicing of human SMN2 exon 7 transfected in HEK293H cells assessed as maximum fold of increase in full-length SMN2 mRNA level after 24 hrs by RT-qPCR analysis relative to GAPDH; assay type: cell-based; summary of the method: as §1
Homo sapiens [10] = species: Homo sapiens; assay: Inhibition of mRNA splicing of human SMN2 exon 7 transfected in HEK293H cells assessed as compound concentration required to increase full-length SMN2 mRNA level by 1.5 times after 24 hrs by RT-qPCR analysis; assay type: cell-based; summary of the method: as §1
Homo sapiens [11] = species: Homo sapiens; assay: Inhibition of mRNA splicing of human SMN2 exon 7 transfected in HEK293H cells assessed as maximum fold of increase in full-length SMN2 mRNA level after 24 hrs by RT-qPCR analysis relative to control; assay type: cell-based; summary of the method: as §1

EC1.5 (Homo sapiens [2]) [nM]	Structure (SMILES)	EC1.5 (Homo sapiens [1]) [nM]	other results
> 10000	O=c1oc2cc(N3CCNCC3)ccc2cc1-c1nc2ccccc2s1	1000	fold change (FC) (Homo sapiens [3]): 1
160	Cc1ccc2nc(-c3cc4ccc(N5CCNCC5)cc4oc3=O)cn2c1	140	
69	Cc1cn2cc(-c3cc4ccc(N5CCN(C)CC5)cc4oc3=O)nc2cn1		Papp [4]: 2.7 ×10⁻⁶ cm/s; efflux ratio [5]: 0.74; fraction unbound [6]: 0.03; AUC(0-t) at 6 h [7]: < 10 ng·h/mL
66	Cc1cn2cc(-c3cc4ccc(N5CCNCC5)cc4oc3=O)ccc2n1	5	
640	Cc1cn2cc(-c3cc4ccc(N5CC[C@H]6CNC[C@H]65)cc4oc3=O)nc2c(C)n1	28	
39	Cc1cn2cc(-c3cc4ccc(N5CCNCC5)cc4c(=O)o3)nc2c(C)n1	8	Papp [4]: 4.4 ×10⁻⁶ cm/s; efflux ratio [5]: 2.6; fraction unbound [6]: 0.1; AUC(0-t) at 6 h [7]: 280 ng·h/mL; Kp at 6 h [8]: 0.6
> 10000	O=c1oc2cc(N3CCNCC3)ccc2cc1-c1cn2ccccc2n1	380	fold change (FC) (Homo sapiens [3]): 1.3
> 10000	Cc1cc2oc(-c3cc4ccc(N5CCNCC5)cc4oc3=O)cc2c(C)n1	1500	
16	Cc1cc2cc(-c3cc4ccc(N5CCNCC5)cc4oc3=O)oc2c(C)n1	4	
120	O=c1oc2cc(N3CCNCC3)ccc2cc1-c1cn2ccncc2n1	70	
360	O=c1oc2cc(N3CCNCC3)ccc2cc1-c1cn2ccsc2n1	110	fold change (FC) (Homo sapiens [3]): 1.5
> 10000	O=c1oc2cc(N3CCNCC3)ccc2cc1-c1nc2ccccc2[nH]1	430	fold change (FC) (Homo sapiens [3]): 1.2
> 10000	Cc1cn2cc(-c3cc4ccc(N5CCN(C(C)(C)C)CC5)cc4oc3=O)nc2c(C)n1	59	
210	CCc1nc(C)cn2cc(-c3cc4ccc(N5CCNCC5)cc4oc3=O)nc12	10	
5	Cc1cn2cc(-c3cc4ccc(N5CCNCC5)cc4oc3=O)nc2cn1	2	
15	Cc1cn2cc(-c3cc4ccc(N5CCNCC5)cc4oc3=O)nc2c(C)n1	2	AUC(0-t) at 6 h [7]: 340 ng·h/mL; Kp at 6 h [8]: 6.5
66	Cc1cn2cc(-c3cc4ccc(N5CCN6CCC[C@H]6C5)cc4oc3=O)nc2c(C)n1	21	
> 10000	COc1ccc(-c2cc3ccc(N4CCNCC4)cc3oc2=O)cc1	2000	fold change (FC) (Homo sapiens [3]): 1.1
29	Cc1cn2cc(-c3cc4ccc(N5CCNCC5)cc4oc3=O)cc2c(C)n1	4	
> 10000	O=c1oc2cc(N3CCNCC3)ccc2cc1-c1nc2ccccc2o1	8700	fold change (FC) (Homo sapiens [9]): 25; EC1.5 (Homo sapiens [10]): 10 µM; fold change (FC) (Homo sapiens [11]): 7; fold change (FC) (Homo sapiens [3]): 1
62	CCN1CCN(c2ccc3cc(-c4cn5cc(C)nc(C)c5n4)c(=O)oc3c2)CC1	10	
31	Cc1cn2cc(-c3cc4ccc(N5CCN(C)CC5)cc4oc3=O)nc2c(C)n1	18	Papp [4]: 1.4 ×10⁻⁶ cm/s; efflux ratio [5]: 1.1; fraction unbound [6]: 0.03; AUC(0-t) at 6 h [7]: 530 ng·h/mL; Kp at 6 h [8]: 0.7
76	Cc1cn2cc(-c3cc4ccc(N5CCN[C@@H](C(C)C)C5)cc4oc3=O)nc2c(C)n1	23	
61	Cc1cn2cc(-c3cc4ccc(N5CCC(N(C)C)CC5)cc4oc3=O)nc2c(C)n1	11	
63	Cc1cn2cc(-c3cc4ccc(N5CCN(C)[C@@H](C)C5)cc4oc3=O)nc2c(C)n1		AUC(0-t) at 6 h [7]: 260 ng·h/mL; Kp at 6 h [8]: 19
13	Cc1cn2cc(-c3cc4ccc(N5C[C@H]6CNC[C@H]6C5)cc4oc3=O)nc2c(C)n1	1	
5	Cc1cn2cc(-c3cc4ccc(N5CCN[C@@H](C)C5)cc4oc3=O)nc2c(C)n1	1	
13	Cc1cn2cc(-c3cc4ccc(N5CCN[C@H](C)C5)cc4oc3=O)nc2c(C)n1	3	
> 10000	COc1ccc(-c2cc3ccc(N4CCNCC4)cc3oc2=O)cc1OC	620	fold change (FC) (Homo sapiens [3]): 1.3
> 10000	CCc1ccc2nc(-c3cc4ccc(N5CCNCC5)cc4oc3=O)cn2c1	2700	

The next lines start with the compound.

Structure (SMILES)	EC1.5 (Homo sapiens [2]) [nM]	EC1.5 (Homo sapiens [1]) [nM]	other results
Cc1cn2nc(-c3cc4ccc(C5CCN(C)CC5)cc4oc3=O)cc2c(C)n1	> 10000	> 10000	
COc1ccc(-c2cc3ccc(N4CCNCC4)cc3c(=O)[nH]2)cc1OC	> 10000	1400	fold change (FC) (Homo sapiens [3]): 1.2
Cc1cn2cc(-c3cc4ccc(N5CCN(CCF)[C@@H](C)C5)cc4oc3=O)nc2c(C)n1	450	37	
Cc1cn2nc(-c3cc(=O)n4cc(N5CCN[C@H](C)C5)ccc4n3)cc2c(C)n1	71	11	
COc1ccc(-c2cc3ccc(N4CCNCC4)nc3oc2=O)cc1OC	> 10000	8800	fold change (FC) (Homo sapiens [3]): 1
Cc1cn2cc(-c3cc(=O)n4cc(N5CCNCC5)ccc4n3)cc(C)c2n1	60	48	
COc1ccc(-c2nc3ccc(N4CCNCC4)cc3[nH]c2=O)cc1OC	> 10000	2200	fold change (FC) (Homo sapiens [3]): 1.1
Cc1cn2nc(-c3cc(=O)n4cc(C5CCN(C)CC5)ccc4n3)cc2c(C)n1	210	53	
Cc1cn2cc(-c3cc(=O)n4cc(N5CCNCC5)ccc4n3)nc2c(C)n1	430	180	
O=c1oc2cc(N3CCCCC3)ccc2cc1-c1nc2ccccc2o1		> 32000	fold change (FC) (Homo sapiens [9]): 1; EC1.5 (Homo sapiens [10]): > 32 µM; fold change (FC) (Homo sapiens [11]): 1
COc1ccc(-c2cc(=O)n3cc(N4CCNCC4)ccc3n2)cc1OC	830	120	fold change (FC) (Homo sapiens [3]): 1.6
COc1ccc(-c2cc3ccc(N4CCNCC4)cn3c(=O)n2)cc1OC	> 10000	> 10000	fold change (FC) (Homo sapiens [3]): 1
COc1ccc(-c2cc(=O)n3cc(N4CCNCC4)ccc3c2)cc1OC	2500	920	fold change (FC) (Homo sapiens [3]): 1.6
COc1ccc(-c2cc3ccc(N4CCNCC4)cc3c(=O)o2)cc1OC	290	80	fold change (FC) (Homo sapiens [3]): 1.6
Cc1cn2nc(-c3cc(=O)n4cc(N5CCNCC5)ccc4n3)cc2c(C)n1	31	6	Papp [4]: 14 ×10⁻⁶ cm/s; efflux ratio [5]: 2.8; fraction unbound [6]: 0.3; AUC(0-t) at 6 h [7]: 380 ng·h/mL; Kp at 6 h [8]: < 0.1
Cc1cn2cc(-c3cc4ccc(N5CCN(CCCF)[C@@H](C)C5)cc4oc3=O)nc2c(C)n1	60	19	
Cc1cn2cc(-c3cc4ccc(N5CCN(C)CC5)cc4c(=O)o3)nc2cn1	120		AUC(0-t) at 6 h [7]: < 10 ng·h/mL
O=c1oc2cc(N3CCNCC3)ccc2cc1-c1ccccc1	> 10000	> 32000	fold change (FC) (Homo sapiens [3]): 1
COc1ccc(-c2cnc3cc(N4CCNCC4)ccn3c2=O)cc1OC	> 10000	3200	fold change (FC) (Homo sapiens [3]): 1
Cc1cn2nc(-c3cc(=O)n4cc(N5CCN(C)CC5)ccc4n3)cc2cn1	300		AUC(0-t) at 6 h [7]: < 10 ng·h/mL
O=c1oc2cc(N3CCOCC3)ccc2cc1-c1nc2ccccc2o1		> 32000	fold change (FC) (Homo sapiens [9]): 1; EC1.5 (Homo sapiens [10]): > 32 µM; fold change (FC) (Homo sapiens [11]): 1.1
Cc1cn2nc(-c3cc(=O)n4cc(N5CCC(N(C)C)CC5)ccc4n3)cc2c(C)n1	130	20	
Cc1cn2nc(-c3cc(=O)n4cc(N5CCN6CCC[C@H]6C5)ccc4n3)cc2c(C)n1	150	120	
Cc1cn2cc(-c3cc4ccc(C5CCN(C)CC5)cc4oc3=O)nc2c(C)n1	50	11	
Cc1cn2nc(-c3cc(=O)n4cc(N5CCN(C6CC6)CC5)ccc4n3)cc2c(C)n1	690	380	
Cc1cn2nc(-c3cc(=O)n4cc(N5CCN[C@@H](C)C5)ccc4n3)cc2c(C)n1	160	19	
Cc1cn2cc(-c3cc4ccc(CCCN(C)C)cc4oc3=O)nc2c(C)n1	220	58	
COc1ccc(-c2cn3ccc(N4CCNCC4)cc3nc2=O)cc1OC	> 10000	> 10000	fold change (FC) (Homo sapiens [3]): 1
CN(C)c1ccc2cc(-c3nc4ccccc4o3)c(=O)oc2c1		22000	fold change (FC) (Homo sapiens [9]): 1.5; EC1.5 (Homo sapiens [10]): > 32 µM; fold change (FC) (Homo sapiens [11]): 1.2

From ChEMBL document CHEMBL4477216, “Discovery and Optimization of Small Molecule Splicing Modifiers of Survival Motor Neuron 2 as a Treatment for Spinal Muscular Atrophy” (J Med Chem, 2016)
